ChEMBL document CHEMBL1123888, “Aldosterone antagonists. 2. Synthesis and biological activities of 11,12-dehydropregnane derivatives” (J Med Chem, 1987)
Active and inactive are the calls of the source. The rule behind the calls is not given here.

Tests used:
[1] = biological target: T1, Mineralocorticoid receptor (Rattus norvegicus) (UniProt P22199); assay: Relative binding affinity to the rat mineralocorticoid receptor determined in rat renal cytosol using [3]Ald as ligand
T1 sequence (whole entry): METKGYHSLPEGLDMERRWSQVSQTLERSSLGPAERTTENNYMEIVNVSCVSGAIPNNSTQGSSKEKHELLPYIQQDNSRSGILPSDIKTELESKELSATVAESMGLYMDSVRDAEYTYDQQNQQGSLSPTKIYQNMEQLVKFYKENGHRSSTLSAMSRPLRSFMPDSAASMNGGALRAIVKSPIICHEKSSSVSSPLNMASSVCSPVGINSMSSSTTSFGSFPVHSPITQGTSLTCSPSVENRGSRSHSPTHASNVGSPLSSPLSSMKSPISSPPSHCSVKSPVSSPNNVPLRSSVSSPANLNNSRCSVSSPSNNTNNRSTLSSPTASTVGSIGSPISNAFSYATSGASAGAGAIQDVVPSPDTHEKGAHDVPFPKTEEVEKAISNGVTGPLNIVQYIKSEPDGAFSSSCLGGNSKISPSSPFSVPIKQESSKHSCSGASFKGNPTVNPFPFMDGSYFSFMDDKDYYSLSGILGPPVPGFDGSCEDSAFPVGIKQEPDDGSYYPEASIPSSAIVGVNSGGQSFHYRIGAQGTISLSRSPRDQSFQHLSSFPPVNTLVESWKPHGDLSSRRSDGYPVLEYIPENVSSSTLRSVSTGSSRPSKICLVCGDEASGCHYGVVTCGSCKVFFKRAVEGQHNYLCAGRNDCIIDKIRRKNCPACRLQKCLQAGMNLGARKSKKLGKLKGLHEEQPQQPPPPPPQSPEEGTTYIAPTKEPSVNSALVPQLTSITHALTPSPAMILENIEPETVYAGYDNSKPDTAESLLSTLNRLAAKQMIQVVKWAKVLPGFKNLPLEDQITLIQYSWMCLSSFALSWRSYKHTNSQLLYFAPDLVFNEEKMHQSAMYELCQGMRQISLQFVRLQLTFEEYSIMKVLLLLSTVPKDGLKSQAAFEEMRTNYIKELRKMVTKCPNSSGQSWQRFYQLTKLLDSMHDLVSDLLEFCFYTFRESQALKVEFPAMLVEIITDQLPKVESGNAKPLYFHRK
In short: (§1)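 Renal cytosol came from male Sprague-Dawley rats (4-8 weeks) adrenalectomized bilaterally 1 or 2 days earlier. It was incubated with various competitor concentrations and about 1 nM [3H]Ald for 42-48 h at 0 °C or 100-120 min at 25 °C. Bound and free steroid were separated by DCC.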

[2] = biological target: T1, Mineralocorticoid receptor (Rattus norvegicus); assay: Antagonist activity against Mineralocorticoid receptor was determined after subcutaneous administration in Male Sprague Dawley rats; assay type: functional, organism-based
In short: (§2)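 Male rats were bilaterally adrenalectomized (bioassay modified from Kagawa). Ald (1 µg/kg) was given sc, immediately followed by test compound in sesame oil sc or orally. Urine was collected from 2 to 6 h after steroid. Potency came from the urinary Na/K ratio of sample versus control, with 95% confidence limits.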

[3] = biological target: T1, Mineralocorticoid receptor (Rattus norvegicus); assay: Agonist activity against Mineralocorticoid receptor was determined after subcutaneous administration in Male Sprague Dawley rats; (+) =positive; assay type: functional, organism-based; details: filed as agonist
[4] = biological target: T1, Mineralocorticoid receptor (Rattus norvegicus); assay: Relative binding affinity against mineralocorticoid receptor determined in rat renal cytosol using [3]Ald as ligand; in short: as §1
Rattus norvegicus = organism: Rattus norvegicus; assay: Displacement of [3H]promegestone from progestin receptor of rat uterine cytosol at 0 degree Centigrade
In short: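 Uteri from estradiol-primed rats supplied the cytosol. It was incubated with various competitor concentrations and about 1 nM [3H]promegestone for 16-20 h at 0 °C. Bound and free steroid were separated by DCC. RBA (progesterone = 100%) = 100 × ratio of the 50%-inhibition concentrations of standard and competitor.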

[5] = biological target: T1, Mineralocorticoid receptor (Rattus norvegicus); assay: Relative potency compared to Aldosterone; Range is 177-1340; assay type: functional
[6] = biological target: T1, Mineralocorticoid receptor (Rattus norvegicus); assay: Agonist activity against Mineralocorticoid receptor after subcutaneous administration in Male Sprague Dawley rats; (+) =positive; assay type: functional, organism-based; details: filed as agonist
[7] = biological target: T1, Mineralocorticoid receptor (Rattus norvegicus); assay: Antagonist activity against Mineralocorticoid receptor after subcutaneous administration in Male Sprague Dawley rats; (-) = negative; assay type: functional, organism-based; in short: as §2
[8] = biological target: T1, Mineralocorticoid receptor (Rattus norvegicus); assay: Relative potency compared to Aldosterone;Range is 53-97; assay type: functional
[9] = biological target: T2, Progesterone receptor (Rattus norvegicus) (UniProt Q63449); assay: Relative binding affinity against progesterone receptor determined in rat […] cytosol using [3H]DHT as ligand
T2 sequence (whole entry): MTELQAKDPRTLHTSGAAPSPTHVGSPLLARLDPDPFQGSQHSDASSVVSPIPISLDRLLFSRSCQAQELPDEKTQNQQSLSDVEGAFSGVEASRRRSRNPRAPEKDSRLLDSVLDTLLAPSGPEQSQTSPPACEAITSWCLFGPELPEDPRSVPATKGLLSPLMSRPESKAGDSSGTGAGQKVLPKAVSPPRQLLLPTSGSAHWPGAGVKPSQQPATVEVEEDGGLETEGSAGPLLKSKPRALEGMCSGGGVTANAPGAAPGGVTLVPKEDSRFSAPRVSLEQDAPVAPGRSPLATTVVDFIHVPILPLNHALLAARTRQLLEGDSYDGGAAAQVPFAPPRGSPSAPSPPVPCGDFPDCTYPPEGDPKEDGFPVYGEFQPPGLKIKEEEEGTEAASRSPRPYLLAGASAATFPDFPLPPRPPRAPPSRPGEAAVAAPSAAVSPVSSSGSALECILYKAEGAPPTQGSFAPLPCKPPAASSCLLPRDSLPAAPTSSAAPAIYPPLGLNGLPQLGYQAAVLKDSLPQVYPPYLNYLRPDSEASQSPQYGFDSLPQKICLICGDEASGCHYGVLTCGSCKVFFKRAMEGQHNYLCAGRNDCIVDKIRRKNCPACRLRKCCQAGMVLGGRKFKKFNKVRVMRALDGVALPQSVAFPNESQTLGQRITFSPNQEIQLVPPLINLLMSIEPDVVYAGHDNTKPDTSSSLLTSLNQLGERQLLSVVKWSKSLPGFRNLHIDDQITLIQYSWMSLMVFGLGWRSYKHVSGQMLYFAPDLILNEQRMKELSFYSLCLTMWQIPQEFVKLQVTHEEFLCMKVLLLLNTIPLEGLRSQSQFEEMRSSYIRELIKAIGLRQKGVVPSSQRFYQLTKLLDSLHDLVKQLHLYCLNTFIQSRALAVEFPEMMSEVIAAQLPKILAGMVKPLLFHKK

[10] = biological target: T1, Mineralocorticoid receptor (Rattus norvegicus); assay: Relative binding affinity against Mineralocorticoid receptor in Male Sprague-Dawley rats; in short: as §1
[11] = biological target: T1, Mineralocorticoid receptor (Rattus norvegicus); assay: In vivo relative Mineralocorticoid activity in Male Sprague-Dawley rats; assay type: functional, organism-based
[12] = biological target: T1, Mineralocorticoid receptor (Rattus norvegicus); assay: Antagonist activity against Mineralocorticoid receptor after subcutaneous administration in Male Sprague Dawley rats; (+) =positive; assay type: functional, organism-based; details: filed as antagonist; in short: as §2
[13] = biological target: T1, Mineralocorticoid receptor (Rattus norvegicus); assay: Antagonist activity against Mineralocorticoid receptor after oral administration in Male Sprague Dawley rats; (-) = negative; assay type: functional, organism-based; in short: as §2
[14] = biological target: T1, Mineralocorticoid receptor (Rattus norvegicus); assay: Antagonist activity against Mineralocorticoid receptor after po administration in Male Sprague Dawley rats; (-) = negative; assay type: functional, organism-based; in short: as §2
[15] = biological target: T3, Androgen receptor (Rattus norvegicus) (UniProt P15207); assay: Relative anti-androgenic activity as suppressive effect on weight increase of ventral prostate in castrated immature rats given testosterone propionate; assay type: functional; details: Prostate gland
T3 sequence (whole entry): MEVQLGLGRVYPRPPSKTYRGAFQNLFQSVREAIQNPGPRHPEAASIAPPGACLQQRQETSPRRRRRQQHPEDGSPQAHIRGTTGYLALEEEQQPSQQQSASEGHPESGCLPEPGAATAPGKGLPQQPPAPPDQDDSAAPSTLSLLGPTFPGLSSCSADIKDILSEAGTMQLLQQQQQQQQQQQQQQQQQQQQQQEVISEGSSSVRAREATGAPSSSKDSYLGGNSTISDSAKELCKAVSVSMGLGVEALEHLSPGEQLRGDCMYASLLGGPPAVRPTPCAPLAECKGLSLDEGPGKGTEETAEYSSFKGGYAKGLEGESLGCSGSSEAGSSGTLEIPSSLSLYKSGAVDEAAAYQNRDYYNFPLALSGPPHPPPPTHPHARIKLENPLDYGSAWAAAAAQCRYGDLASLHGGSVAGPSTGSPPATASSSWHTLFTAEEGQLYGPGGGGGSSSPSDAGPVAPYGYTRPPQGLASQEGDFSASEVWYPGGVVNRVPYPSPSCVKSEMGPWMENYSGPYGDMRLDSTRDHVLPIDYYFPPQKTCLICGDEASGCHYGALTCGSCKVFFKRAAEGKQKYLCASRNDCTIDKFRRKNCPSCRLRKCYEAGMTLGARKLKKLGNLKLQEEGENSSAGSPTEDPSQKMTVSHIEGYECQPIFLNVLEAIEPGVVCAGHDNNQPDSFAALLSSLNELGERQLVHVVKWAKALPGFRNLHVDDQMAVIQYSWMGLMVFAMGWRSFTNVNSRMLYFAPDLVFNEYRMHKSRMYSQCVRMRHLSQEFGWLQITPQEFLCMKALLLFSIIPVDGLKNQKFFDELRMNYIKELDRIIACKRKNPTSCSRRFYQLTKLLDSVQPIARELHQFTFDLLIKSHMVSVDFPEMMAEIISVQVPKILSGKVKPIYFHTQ
In short: (§3)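 Male Sprague-Dawley rats (3 weeks old) were castrated 3 days earlier. […] Suppression of accessory sex organ weight gain gave relative antiandrogenic activity.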

[16] = biological target: T1, Mineralocorticoid receptor (Rattus norvegicus); assay: (§4) Relative anti-mineralocorticoid potency compared to Spironolactone after oral administration; assay type: functional, organism-based; in short: as §2
[17] = biological target: T1, Mineralocorticoid receptor (Rattus norvegicus); assay: Antagonist activity against Mineralocorticoid receptor after oral administration in Male Sprague Dawley rats; (+) =positive; assay type: functional, organism-based; details: filed as antagonist; in short: as §2
[18] = biological target: T3, Androgen receptor (Rattus norvegicus); assay: Relative anti-androgenic activity as suppressive effect on weight increase of ventral prostate in castrated immature rats given testosterone propionate (95% confidence limit); assay type: functional; details: Prostate gland; in short: as §3
[19] = biological target: T1, Mineralocorticoid receptor (Rattus norvegicus); assay: as §4; assay type: functional, organism-based; in short: as §2; remark: listed apart in the source
[20] = biological target: T3, Androgen receptor (Rattus norvegicus); assay: Relative anti-androgenic activity as suppressive effect on weight increase of seminal vesicle in castrated immature rats given testosterone propionate (95% confidence limit); assay type: functional; in short: as §3
[21] = biological target: T1, Mineralocorticoid receptor (Rattus norvegicus); assay: Relative binding affinity against Mineralocorticoid Receptor in Male Sprague-Dawley rats
In short: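 Renal cytosol from male Sprague-Dawley rats (4-8 weeks) adrenalectomized bilaterally 1 or 2 days earlier. Incubated with various competitor concentrations and about 1 nM [3H]aldosterone, for 42-48 h at 0 °C or 100-120 min at 25 °C. Charcoal (DCC) separation of bound and free.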

[22] = biological target: T1, Mineralocorticoid receptor (Rattus norvegicus); assay: Relative potency against mineralocorticoid receptor; assay type: functional; in short: as §2

For `CC12CCC(=O)C=C1CCC1C2C=CC2(C)C1CC[C@@]21CCC(=O)O1` (stereo partly specified), the RBA [1] was 440%, the Activity [2] was “inactive” and the Activity [3] was “Agonist”. It also gave an RBA [4] of 570%, an RBA (Rattus norvegicus) of 53% and a Relative potency [5] of 177.

In the case of `CC(=O)S[C@@H]1CC2=CC(=O)CCC2(C)C2C=CC3(C)C(CC[C@@]34CCC(=O)O4)C21` (stereo partly specified), the RBA [1] is reported as 169%, the Activity [6] is reported as “Agonist” and the Activity [7] is reported as “inactive”. It also gave an RBA [4] of 43%, a Relative potency [8] of 53 and an RBA [9] of 14%.

Compound `C[C@]12CC[C@@H]3C4CCC(=O)C=C4CC[C@H]3[C@@H]1CC[C@@H]2C(=O)CO` (stereo partly specified) has a relative binding affinity (RBA) [10] of 170 and a Relative activity [11] of 1.5.

In the case of `CC12CCC(=O)C=C1C=CC1C2C=CC2(C)C1CC[C@@]21CCC(=O)O1` (stereo partly specified), the RBA [1] is reported as 64%, the Activity [12] is reported as “Antagonist” and the Activity [13] is reported as “inactive”. For the same compound, the Activity [14] was “inactive”, the RBA [4] was 70% and the RBA (Rattus norvegicus) was 4.7%. For the same compound, the Activity [15] was 1 and the Relative potency [16] was 2.

In the case of `CC12C=CC(=O)C=C1C=CC1C2C=CC2(C)C1CC[C@@]21CCC(=O)O1` (stereo partly specified), the RBA [1] is reported as 20%, the Activity [12] is reported as “Antagonist” and the Activity [17] is reported as “Antagonist”. For the same compound, the Activity [14] was “inactive”, the RBA [4] was 22% and the RBA (Rattus norvegicus) was 1.6%. It also gave an Activity [18] of 0.42, a Relative potency [19] of 0.93 and a Relative potency [16] of 2.08. It also gave an Activity [20] of 0.14.

In the case of `C[C@]12C[C@H](O)[C@H]3[C@@H](CCC4=CC(=O)CC[C@@]43C)[C@@H]1CC[C@@H]2C(=O)CO`, the RBA [21] is reported as 14% and the Relative activity [11] is reported as 0.14.

For `C[C@]12CCC(=O)C=C1CC[C@@H]1[C@@H]2[C@@H](O)C[C@]2(C=O)[C@@H](C(=O)CO)CC[C@@H]12`, the Relative potency [22] was 1 and the Relative activity [11] was 30.
